INS promoter act: TRM-6 insulin promoter activation | TRM-6 cells (human fetal islet line), insulin promoter eGFP reporter, imaging; plate-scaled: unstimulated 0, stimulated control 100 | activation, % at 2 µM | 0.81% of 130,000 active;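 active = activation at 2 µM above a set limit, confirmed on inspection of the cell images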;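 also: share of cells whose green reporter signal exceeds an intensity cutoff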
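Assay system: TRM-6 human fetal islet cells, insulin promoter–eGFP reporter; Also added: 0.75 µM tamoxifen as reporter inducer; Schedule: 15 h tamoxifen pre-treatment, 48 h compound treatment at 37 °C; Signal: fixed-cell fluorescence microscopy, eGFP plus Hoechst; Read-out: percent activation from GFP-positive cell fraction; Control set: stimulated and unstimulated wells.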
Large screens that a line does not name were inactive; [ ] = remark or other dose. This excerpt belongs to a sample that is enriched for hits.

CCn1c(Cc2ccccc2)nnc1SCC(=O)Nc1ccc2c(c1)OCCO2	none
c1ccc(-n2ncc3c(N4CCN(CCOc5cccc6ccccc56)CC4)ncnc32)cc1	none
COC(=O)C1=C(C)C(c2cccs2)NC(=O)N1C (stereo not drawn)	none
CSCCC(NC(=O)c1ccc(C(C)(C)C)cc1)C(=O)O (stereo not drawn)	none
COc1ccc(/C=N/n2c(N)nc3ccccc32)cc1OC	none
COCCN1C(=O)/C(=C/c2ccc(N3CCCC3)cc2C)SC1=S	INS promoter act 455.6[fluoresces]
Cc1nn(Cc2c(F)c(F)c(F)c(F)c2F)c(C)c1NC(=O)c1c([N+](=O)[O-])c(C)nn1C	none
O=C(COC(=O)c1cccnc1Cl)NCc1ccco1	none
COc1ccc2nc(NC(=O)CN(C)S(=O)(=O)c3cccs3)sc2c1	none
Cc1cc(Cl)cc(Cl)c1OCCOCCN(C)C	none
CCc1ccc(-c2nnn(CCC(=O)OC)n2)cc1	none
O=C(c1c[nH]c2ccc(S(=O)(=O)N3CCC4(CC3)OCCO4)cc2c1=O)N1CCOCC1	none
CC(C)(C)OC(=O)N[C@@H](Cc1c[nH]c2ccccc12)c1nnc(SCC(N)=O)o1	none
CC(C)Cc1ccc(/C=C/C(=O)N2CCCCC2)cc1	none
C/C(=N\Nc1ccc(C(F)(F)F)cc1[N+](=O)[O-])C1CC1	none
Cc1ccc(/C(N)=N/OC(=O)COc2ccccc2Cl)cc1	none
Cn1c(=O)c(-c2ccccc2)nc2ccccc21	none
COc1ccc2cnn(CCOc3cc(C)ccc3C(C)C)c(=O)c2c1OC	none
O=C1/C(=C/c2ccc(N3CCCC3)cc2)NC(=S)N1C1CC1	INS promoter act 186
O=C(/C=C/c1ccc(Cl)cc1)N1CCN(c2ncccn2)CC1	none
COc1cc(/C=C(\C#N)c2nc3ccccc3n2C)cc(OC)c1O	INS promoter act 478.6
FC(F)(F)Oc1ccc(NC(=S)NCCCN2CCOCC2)cc1	none
FC(F)(F)c1nnc(-c2ccccc2)nc1N1CCOCC1	none
Cc1ccc(NC(=O)COC(=O)C2CSC3(C)CCC(=O)N23)cc1S(=O)(=O)N1CCOCC1 (stereo not drawn)	none
O=S(=O)(c1ccc(F)c(F)c1F)N1CCN(C(=S)Nc2ccccc2)CC1	INS promoter act 324
CCC(C)N(CC(=O)Nc1cccc(C)c1C)C(=O)CCl (stereo not drawn)	none
Cc1cc(C(=O)CSc2nnc(N)s2)c(C)n1CCc1ccc(F)cc1	none
COc1ccc2oc(C(F)(F)C(F)F)cc(=O)c2c1	none
Cc1ccnc(N2CCC(C(=O)NNC(=O)c3ccccc3C)CC2)n1	none
CCC(C)(C)NC(=O)CN(C(=O)c1snc(C(N)=O)c1N)c1ccc2c(c1)OCO2	none
CC1CCCC(C)N1C(=O)C1CCCCC1 (stereo not drawn)	none
O=C(Nc1cccc(S(=O)(=O)N2CCCCC2)c1)C1CC(=O)N(Cc2ccco2)C1 (stereo not drawn)	none
Cc1nn(-c2ccccc2)c(C)c1/C=N/NC(=O)CSc1nnc(SCc2ccccc2Cl)s1	none
CCOC(=O)N1CCN(Cc2c(F)cccc2F)CC1	none
Cc1cc(C(=O)CCl)c(C)n1CCc1ccc(F)cc1	none
COc1ccc(CSCC(=O)Nc2ccccc2SC)cc1	INS promoter act 367
CCOC(=O)CC(=O)CSc1ncnc2c1cnn2-c1ccccc1	none
O=C(NCc1ccc(F)cc1)c1ccc(N2CCc3ccccc32)c([N+](=O)[O-])c1	none
CCOc1cc(CNCCO)cc(Br)c1OCc1ccc(Cl)cc1Cl	none
CCC(=O)N1CCN(c2nc(-c3ccc(Cl)cc3)cs2)CC1	INS promoter act 464
O=C(Nc1ccc(N2CCOCC2)cc1)Nc1ccc2nsnc2c1	none
CC(C)(C)c1nc(C(C)(C)C)c(Br)c(=O)[nH]1	none
O=C(O)CCC(=O)N1CCN(c2cccc(Cl)c2)CC1	INS promoter act 466.7
COc1cc(OC)c(-c2cc(C(=O)O)ccc2OC)c(OC)c1	none
COCc1cc(C)nc(SCC[N+](C)(C)CC(=O)Nc2ccccc2)c1C#N	none
CC(C)CCOC(=O)C1C(c2ccccc2)C(C(=O)O)C1c1ccccc1 (stereo not drawn)	none
Cc1ccc(NC(=O)c2cc(NC(=O)c3ccccc3C(=O)O)ccc2N2CCCCC2)cc1	none
Cc1nn(C)cc1C(C(=O)NC1CCCCC1)N(C(=O)c1cnccn1)c1ccc(Oc2ccccc2)cc1 (stereo not drawn)	none
CCOC(=O)CSc1nc2c(sc3ccc([N+](=O)[O-])cc32)c(=O)n1Cc1ccco1	none
Cc1ccsc1/C=N/NC(=O)CNC(=O)c1cccc([N+](=O)[O-])c1C	none
Cc1c(=O)n(OCc2ccccc2)c2ccccc2[n+]1[O-]	none
CCN(CC)CCn1c(OC)cc(=O)[nH]c1=O	INS promoter act 500
CC(NC(=O)CSc1nc(=O)cc(N)n1-c1ccccc1)c1ccccc1 (stereo not drawn)	none
CS(=O)(=O)N(CC(N)=O)c1cccc(Br)c1	INS promoter act 513.8
O=C(NC(=S)Nc1ccc(N2CCOCC2)cc1)c1cncc(Br)c1	none
CCNC(=O)c1ccccc1CCc1ccccc1	none
COc1ccc(NS(=O)(=O)c2ccc(OCC(=O)N3CCOCC3)cc2)cc1	none
O=C(CCl)N(c1ccc(Cl)cc1)c1c[nH]c2ccccc12	INS promoter act 257
CCn1ccnc1C(O)c1ccccc1OC (stereo not drawn)	none
CCCCC(=O)Nc1ccc(NC(=O)c2ccc([N+](=O)[O-])cc2Cl)cc1OC	none
Cc1cc(C)nc(SCc2nnc(SCC(=O)Nc3ccccc3C)n2Cc2ccco2)n1	none
CC(C)(C)OC(=O)N[C@@H](Cc1ccccc1)c1nnc(SCC(=O)c2ccc(Cl)cc2)o1	INS promoter act 507
O=C(CSc1nc(-c2ccccc2)cs1)N1CCc2ccccc21	none
Cc1c(NC2=CC(=O)CCC2)c(=O)n(-c2ccccc2)n1C	none
CCOc1cc(C(=O)N(C)c2ccccc2)cc(OCC)c1OCC	none
CCOC(=O)C(C)Sc1ncnc2c1nnn2-c1ccc(F)cc1 (stereo not drawn)	none
O=C(CNC(=O)c1ccccc1)NC1(C(=O)NC2CCCCC2)CCCCC1	none
CC(C)(C)c1ccc(/C=C/C(=O)N2CCCCC2)cc1	INS promoter act 335.3
Cc1cccc(NC(=O)NCCc2c[nH]c3ccccc23)c1	none
COc1ccc(CNc2nc3ccccc3n2CCN2CCOCC2)cc1	INS promoter act 462
CN(CC(=O)N1CCCC1)S(=O)(=O)c1ccc(Cl)cc1	none
FC(F)(F)c1cccc(-c2nnc(-c3ccccc3)c(N3CCOCC3)n2)c1	INS promoter act 233.3
CC(=O)C1=C(c2ccccc2)NC(=O)NC1c1ccccc1OCC(=O)NCc1ccccc1 (stereo not drawn)	none
CCc1nnc(NC(=O)CSc2nnc(-c3ccccc3NC(=O)c3ccccc3)o2)s1	none
COCCCNC(=O)C1CC(=O)N(Cc2ccc(OC)cc2)C1 (stereo not drawn)	none
CC1=CCC2C(=O)N(c3ccc(C(=O)N4CCCCCC4)cc3)C(=O)C2C1 (stereo not drawn)	none
COC(=O)c1cccc(NC(=O)/C=C/c2ccc([N+](=O)[O-])cc2)c1	none
Cc1ccccc1/C=N/N1CCN(c2ccccc2)CC1	none
CCN(CC)c1ccc(/C=N/NC(=O)c2ccco2)cc1	none
O=C(CN1CCCCC1)NC(=O)NCc1ccccc1	none
CC(NC(=O)Cc1c(F)cccc1Cl)C1CCCO1 (stereo not drawn)	none
CCOC(=O)C1=C(C)NC(SCc2cc(=O)[nH][nH]2)=C(C#N)C1c1cccs1 (stereo not drawn)	none
CCOC(=O)C1CCCN(C(=O)Cc2ccc(Cl)cc2)C1 (stereo not drawn)	INS promoter act 85
Clc1ccc(-n2ncc3c(NCC4CCCO4)ncnc32)cc1 (stereo not drawn)	none
CN(C)S(=O)(=O)c1cccc(NC(=S)NC(=O)C2CCCCC2)c1	none
CCCCN1C(=O)/C(=C/C=C2/CC(C)(C)CN2C)SC1=S	INS promoter act 270
COc1ccc(NS(=O)(=O)c2cc(N/C(=N\S(=O)(=O)c3ccccc3)c3ccc(F)cc3)ccc2Cl)cc1	INS promoter act 76
